From ChEMBL document CHEMBL4261518, “Side chain-functionalized aniline-derived ursolic acid derivatives as multidrug resistance reversers that block the nuclear factor-kappa B (NF-κB) pathway and cell proliferation” (Medchemcomm, 2017)

Assays:
[1] = system: HepG2; test: Cytotoxicity against human HepG2 cells after 48 hrs by MTT assay; type: functional, cell-based; conditions: HepG2, 48 h
Method in brief: (§1)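 Cells grown overnight in DMEM + 10% FBS at 37 °C under 5% CO2, then given a range of compound concentrations for 48 h. MTT added for about 4 h, medium replaced by DMSO, absorbance read at 570/630 nm. IC50 reported as mean ± SD of five independent experiments.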

[2] = Cytotoxicity against human NCI-H460/DOX cells after 48 hrs by MTT assay; type: functional, cell-based; conditions: NCI-H460, 48 h; method in brief: as §1
[3] = Resistant factor, ratio of IC50 for human NCI-H460/DOX cells to IC50 for human NCI-H460 cells; type: functional
[4] = Inhibition of TNFalpha-induced NF-kB (unknown origin) activation expressed in human NCI-H460 cells after 7 hrs by luciferase reporter gene assay; type: cell-based; conditions: NCI-H460, 7 h
Method in brief: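 NCI-H460 cells transiently co-transfected with pNF-κB-Luc reporter and pSV-β-galactosidase internal control by lipofectamine. Medium changed after 6 h, then 6 h further culture. TNF-α (15 ng ml–1) plus compound given together for 7 h. Luciferase ratio to TNF-α-only cells, corrected for non-TNF background and viability. IC50 from sigmoidal variable-slope fit.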

[5] = Cytotoxicity against human HepG2/DOX cells after 48 hrs by MTT assay; type: functional, cell-based; method in brief: as §1
[6] = system: A549; test: Cytotoxicity against human A549 cells after 48 hrs by MTT assay; type: functional, cell-based; conditions: A549, 48 h; method in brief: as §1
[7] = Resistant factor, ratio of IC50 for human HepG2/DOX cells to IC50 for human HepG2 cells; type: functional
[8] = system: NCI-H460; test: Cytotoxicity against human NCI-H460 cells after 48 hrs by MTT assay; type: functional, cell-based; conditions: NCI-H460, 48 h; method in brief: as §1
[9] = system: MGC-803; test: Cytotoxicity against human MGC803 cells after 48 hrs by MTT assay; type: functional, cell-based; conditions: MGC-803, 48 h; method in brief: as §1
[10] = system: NCI-H460; test: Cytotoxicity against human NCI-H460 cells harboring pNF-kB-Luc assessed as reduction in cell viability after 7 hrs by MTT assay relative to control; set-up: concentration or dose not given beside the values; conditions: nci-h460, 7 h
[11] = system: L02; test: Cytotoxicity against human HL7702 cells after 48 hrs by MTT assay; type: cell-based; conditions: L02, 48 h; method in brief: as §1
[12] = system: T-24; test: Cytotoxicity against human T24 cells after 48 hrs by MTT assay; type: functional, cell-based; conditions: T-24, 48 h; method in brief: as §1
[13] = Cytotoxicity against human SPCA2 cells after 48 hrs by MTT assay; type: functional, cell-based; conditions: SPCA2, 48 h; method in brief: as §1

Structure (SMILES) | IC50 [1] [µM] | IC50 [2] [µM] | Ratio IC50 [3] | IC50 [4] [µM] | IC50 [5] [µM] | IC50 [6] [µM] | Ratio IC50 [7] | IC50 [8] [µM] | IC50 [9] [µM] | Activity [10] [%] | IC50 [11] [µM] | IC50 [12] [µM] | IC50 [13] [µM]
C[C@H]1[C@H](C)CC[C@]2(C(=O)NCCN(C)C)CC[C@]3(C)C(=CC[C@@H]4[C@@]5(C)CCC(=O)C(C)(C)[C@@H]5CC[C@]43C)[C@H]12 | 9.05 | 6.8 | 1.56 | 0.94 | 11.4 | 6.01 | 1.26 | 4.35 | 7.35 | < 5 | > 50 | 6.35 | 6.91
C[C@H]1[C@H](C)CC[C@]2(C(=O)OCC(=O)Nc3ccccc3)CC[C@]3(C)C(=CC[C@@H]4[C@@]5(C)CCC(=O)C(C)(C)[C@@H]5CC[C@]43C)[C@H]12 | 24.2 | 26.6 | 1.94 | 10.3 | > 50 | 14.1 | – | 13.8 | 16.1 | < 5 | > 50 | 16 | 16.3
CC(=O)O[C@H]1CC[C@]2(C)[C@H]3CC=C4[C@@H]5[C@@H](C)[C@H](C)CC[C@]5(C(=O)N5CCN(C)CC5)CC[C@@]4(C)[C@]3(C)CC[C@H]2C1(C)C | 27 | 49.7 | 2.35 | 4.8 | > 50 | 24.2 | – | 21.2 | 21.6 | < 5 | > 50 | 25.4 | 29.2
COc1ccc(NC(=O)COC(=O)[C@]23CC[C@@H](C)[C@H](C)[C@H]2C2=CC[C@@H]4[C@@]5(C)CCC(=O)C(C)(C)[C@@H]5CC[C@@]4(C)[C@]2(C)CC3)cc1OC | – | – | – | > 20 | – | 35.2 | – | 22.8 | 38.2 | < 5 | > 50 | 27.7 | 18.9
Cc1ccccc1NC(=O)COC(=O)[C@]12CC[C@@H](C)[C@H](C)[C@H]1C1=CC[C@@H]3[C@@]4(C)CCC(=O)C(C)(C)[C@@H]4CC[C@@]3(C)[C@]1(C)CC2 | – | – | – | 16.2 | – | 16.2 | – | 14 | 16.2 | < 5 | > 50 | 17.8 | 18.7
COc1ccc(NC(=O)COC(=O)[C@]23CC[C@@H](C)[C@H](C)[C@H]2C2=CC[C@@H]4[C@@]5(C)CCC(=O)C(C)(C)[C@@H]5CC[C@@]4(C)[C@]2(C)CC3)cc1 | – | – | – | 16 | – | 24.6 | – | 17.6 | 27.9 | < 5 | > 50 | 26.2 | 19.4
COc1ccc(NC(=O)[C@]23CC[C@@H](C)[C@H](C)[C@H]2C2=CC[C@@H]4[C@@]5(C)CC[C@H](OC(C)=O)C(C)(C)[C@@H]5CC[C@@]4(C)[C@]2(C)CC3)cc1 | 24.5 | 22.6 | 2.12 | 3.64 | 47.1 | 31.1 | 1.92 | 10.6 | 25.2 | < 5 | > 50 | 23.8 | 13.7
CC(=O)O[C@H]1CC[C@]2(C)[C@H]3CC=C4[C@@H]5[C@@H](C)[C@H](C)CC[C@]5(C(=O)Nc5ccc(C)c(C)c5)CC[C@@]4(C)[C@]3(C)CC[C@H]2C1(C)C | 17.4 | 18.9 | 1.81 | 4.8 | 26.2 | 12.4 | 1.51 | 10.4 | 15 | < 5 | > 50 | 16.6 | 12.2
COc1ccc(NC(=O)[C@]23CC[C@@H](C)[C@H](C)[C@H]2C2=CC[C@@H]4[C@@]5(C)CC[C@H](OC(C)=O)C(C)(C)[C@@H]5CC[C@@]4(C)[C@]2(C)CC3)cc1OC | – | – | – | 10.1 | – | 22.9 | – | 11.9 | 27.8 | < 5 | > 50 | 24.7 | 12.9
CC(=O)O[C@H]1CC[C@]2(C)[C@H]3CC=C4[C@@H]5[C@@H](C)[C@H](C)CC[C@]5(C(=O)Nc5ccc(C)cc5)CC[C@@]4(C)[C@]3(C)CC[C@H]2C1(C)C | 12.5 | 13.5 | 1.4 | 2.26 | 20.4 | 10.3 | 1.63 | 9.6 | 13.4 | < 5 | > 50 | 10.6 | 11.2
COc1ccc(NC(=O)[C@]23CC[C@@H](C)[C@H](C)[C@H]2C2=CC[C@@H]4[C@@]5(C)CCC(=O)C(C)(C)[C@@H]5CC[C@@]4(C)[C@]2(C)CC3)cc1OC | – | – | – | > 20 | – | 38.7 | – | 30.2 | 32.5 | < 5 | > 50 | 37.3 | 28.4
COc1cc(NC(=O)[C@]23CC[C@@H](C)[C@H](C)[C@H]2C2=CC[C@@H]4[C@@]5(C)CCC(=O)C(C)(C)[C@@H]5CC[C@@]4(C)[C@]2(C)CC3)cc(OC)c1OC | – | – | – | > 20 | – | 41.2 | – | 34.3 | 40.1 | < 5 | > 50 | 39.8 | 29.9
COc1cc(NC(=O)COC(=O)[C@]23CC[C@@H](C)[C@H](C)[C@H]2C2=CC[C@@H]4[C@@]5(C)CCC(=O)C(C)(C)[C@@H]5CC[C@@]4(C)[C@]2(C)CC3)cc(OC)c1OC | – | – | – | > 20 | – | 35.8 | – | 39.6 | 38.7 | < 5 | > 50 | 37.8 | 27.9
COc1cccc2c1C(=O)c1c(O)c3c(c(O)c1C2=O)C[C@@](O)(C(=O)CO)C[C@@H]3O[C@H]1C[C@H](N)[C@H](O)[C@H](C)O1 [DOXORUBICIN] | 6.91 | > 50 | – | – | > 50 | – | – | – | – | – | – | – | –
C[C@H]1[C@H](C)CC[C@]2(C(=O)N3CCN(C)CC3)CC[C@]3(C)C(=CC[C@@H]4[C@@]5(C)CCC(=O)C(C)(C)[C@@H]5CC[C@]43C)[C@H]12 | – | – | – | 15.5 | – | 23.4 | – | 19.2 | 25.6 | < 5 | > 50 | 27.2 | 22.4
COc1ccc(NC(=O)[C@]23CC[C@@H](C)[C@H](C)[C@H]2C2=CC[C@@H]4[C@@]5(C)CCC(=O)C(C)(C)[C@@H]5CC[C@@]4(C)[C@]2(C)CC3)cc1 | – | – | – | > 20 | – | 39.9 | – | 28.1 | 29.7 | < 5 | > 50 | 32.5 | 21.1
